This is an account of results in ChEMBL document CHEMBL4425150, “l-Cystine Diamides as l-Cystine Crystallization Inhibitors for Cystinuria” (J Med Chem, 2016).

The source made the active and inactive calls. The rule behind the calls is not given here.

The subject of series [1] is Cystine. Briefly: Potency index, ratio of L-cystine dimethyl ester concentration to compound concentration required to double metastable supersaturation range of L-cystine. In a few lines: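 Ratio is the EC2x of L-cystine dimethyl ester divided by the compound's EC2x. EC2x came from 72 h incubation at 25 °C in supersaturated L-cystine, with supernatant L-cystine measured by OPA/NBC fluorescence.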

Series [2] concerns Cystine. Briefly: Inhibition of hexagonal L-cystine plate crystal growth assessed as induction of plate to rod crystal morphology at 15 to 45 uM after 25 mins by atomic force microscopic analysis.
Series [3] deals with Cystine. Briefly: Inhibition of hexagonal L-cystine plate crystal growth assessed as reduction in crystal mass yield at 15 to 45 uM after 25 mins by atomic force microscopic analysis.
Series [4] deals with Cystine. Briefly: Inhibition of L-cystine crystallization assessed as concentration required to double metastable supersaturation range of L-cystine after 72 hrs by OPA/NBC derivatization based fluorescence assay. Summed up:
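Test solution (5 μL) added to 500 μL supersaturated L-cystine, then held at 25 °C for 72 h and centrifuged (10000 rpm, 4 min). Supernatant diluted 2-fold, reduced with DTT (rt, 10 min), alkylated with iodoacetic acid (rt, 15 min), then derivatized with OPA/NBC (3 min). Fluorescence read at Ex 355/Em 460 nm gives L-cystine concentration. EC2x is the inhibitor concentration doubling the lower-plateau L-cystine level.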

In series [5] the test system is Cystine. Briefly: Inhibition of hexagonal L-cystine plate crystal growth assessed as step velocity for crystal growth rate at 45 uM after 25 mins by atomic force microscopic analysis relative to control. In a few lines: (§1)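 In situ AFM of step velocity on {100} steps of hexagonal L-cystine crystals in aqueous 2 mM L-cystine, with additive at 15, 30 or 45 μM. Result expressed as V/V0, where V0 is the velocity measured first without additive; the value is a range.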

A short description of series [6]: Drug level in SLC3A1 knock out 129/C57BL6 mouse urine at 29.3 umol/kg, po administered daily through gavage for 1 week measured 4 hrs post last dose by LC-MS/MS analysis. It is filed as ADME, organism-based. The settings on record: read-out: Drug uptake. Summed up: (§2)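 Male mice, wild-type or Slc3a1 knockout, 4–5 per group, dosed by daily oral gavage at 29.3 μmol/kg for 1 week. Urine from each mouse collected individually over the 4 h right after the last dose. Compound in urine quantified by LC-MS/MS; pre-dose urine also tested.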

A short description of series [7]: Drug level in 129/C57BL6 mouse urine at 29.3 umol/kg, po administered daily through gavage for 1 week measured 4 hrs post last dose by LC-MS/MS analysis. It is filed as ADME, organism-based. The settings on record: read-out: Drug uptake. Summed up:
as §2

Series [8] in a line: Half life in pH 7.4 phosphate buffered saline at 100 uM at 37 degC by LC-MS/MS analysis. It is filed as physicochemical. As to conditions: buffer, pH 7.4, 100 µM. Summed up: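 Compound incubated in pH 7.4 phosphate buffered saline at 37 °C. Disappearance of parent followed over time by LC-MS, and half-life derived from that.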
The subject of series [9] is Cystine. Briefly: Inhibition of hexagonal L-cystine plate crystal growth assessed as step velocity for crystal growth rate at 30 uM after 25 mins by atomic force microscopic analysis relative to control. In a few lines: as §1
For series [10], the system named is Cystine. Briefly: Inhibition of L-cystine stone formation in SLC3A1 knock out 129/C57BL6 mouse model of cystinuria at 29.3 umol/kg, po administered daily through gavage for 4 weeks. It is filed as functional, organism-based. In a few lines: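 Male Slc3a1 knockout mice, groups of six or seven, dosed by daily gavage at 29.3 μmol/kg for 4 weeks. A parallel control group of seven mice received water only. Read-out is the fraction of mice forming stones.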

For series [11], the system named is Cystine. Briefly: Inhibition of hexagonal L-cystine plate crystal growth assessed as step velocity for crystal growth rate at 15 uM after 25 mins by atomic force microscopic analysis relative to control. Summed up:
as §1

Take `CN1CCN(C(=O)[C@@H](N)CSSC[C@H](N)C(=O)N2CCN(C)CC2)CC1.Cl.Cl.Cl.Cl`: the Ratio in series [1] was 24.5; in [5], 0.3 to 0.4; in series [9], 0.32 to 0.5; in [11] it was 0.52 to 0.66. The inhibition result in [2], in series [3] and in series [10] was “Active” throughout. The CD in [4] came to 0.26 µM. Also, the concentration at 4 h in [6] was determined as 7.59 µM; in series [7], 2100 nM. In series [8], this compound came in with a t1/2 of 19.8 days.
Take `Cl.Cl.N[C@@H](CSSC[C@H](N)C(=O)N1CCOCC1)C(=O)N1CCOCC1`: the Ratio was 7.4 in series [1], 0.29 to 0.53 in series [5], 0.34 to 0.58 in series [9] and 0.44 to 0.65 in [11]. In addition, the inhibition result in [2] and in [3] was “Active” in each case. In addition, in series [4], the CD stood at 0.86 µM. The concentration at 4 h in [6] worked out at 2.09 µM. For the same compound, the t1/2 in series [8] was 46.2 days. Besides, the inhibition result in [10] was “inactive”.
`COC(=O)[C@@H](N)CSSC[C@H](N)C(=O)OC`: the inhibition entry in [2] and in [3] was “Active” throughout. Also, the CD in series [4] came to 6.37 µM. Also, the results for the Ratio in series [5], in [9] and in [11] were 0.21 to 0.48, 0.27 to 0.54 and 0.4 to 0.65, respectively. Further, the t1/2 in [8] is 0.11 days.
